Legend:
physchem [1] = details: octanol/water
physchem [2] = details: octanol/water, pH 7.2
Bacillus subtilis [3] = type: functional
Bacillus subtilis [4] = experiment: microbe, parasite or virus in culture; type: functional, organism-based; details: read-out: I50
physchem [5] = experiment: physchem
Bacillus subtilis [6] = experiment: Inhibitory activity on germination of Bacillus subtilis PCI219 spores was determined; No inhibition at 2.5e-3M; type: functional, organism-based
Summary of the method: (§1)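 Unheated B. subtilis PCI219 spores (about 2.2×10^8 cells per mL) were incubated with the test compound in 0.1 mM L-alanine germinant and 0.05 M phosphate buffer, pH 7.2, at 37 °C. Germination was followed as the decrease in absorbance at 650 nm. The rate was taken as the slope of the steepest linear portion and compared with an inhibitor-free control.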

[7] = Distribution coefficient (log D) was determined at pH 7.2
Bacillus subtilis [8] = experiment: Inhibitory activity on germination of Bacillus subtilis PCI219 spores was determined; No inhibition at 5e-2M; type: functional, organism-based
Summary of the method: as §1

Bacillus subtilis [9] = tested on: Bacillus subtilis
Bacillus subtilis [10] = experiment: Inhibitory activity on germination of Bacillus subtilis PCI219 spores was determined at 2 x 10E-4 M; type: functional
Summary of the method: as §1

[11] = Dissociation constant was determined spectrophotometrically; Experiment 1; type: physicochemical
Bacillus subtilis [12] = experiment: Inhibitory activity on germination of Bacillus subtilis PCI219 spores was determined; No inhibition at 5*10e-2 M; type: functional, organism-based
Summary of the method: as §1

Structure (SMILES) | logP (physchem [1]) | logD (physchem [2]) | Log 1/I50 (Bacillus subtilis [3]) | IC50 (Bacillus subtilis [4]) [µM] | pKa (physchem [5]) | further results
CCc1ccc(O)cc1 | 2.26 | 2.26 | 2.8 1/M | 1600 | 10 | –
NC(Cc1ccc(O)cc1)C(=O)O (stereo not given) | – | – | – | – | – | I50 (Bacillus subtilis [6]): No inhibition
CC(C)Cc1ccc(O)cc1 | 3.4 | 3.4 | 3.52 1/M | 302 | 10.2 | –
CC(C)(C)c1ccccc1O | – | – | 4.46 1/M | 34.5 | 11.3 | –
O=Cc1ccccc1O | – | – | 2.42 1/M | 3780 | 8.3 | –
Cc1cc(C)c(O)c(C)c1 | 2.86 | 2.86 | 2.85 1/M | 1400 | 10.9 | –
CC(C)(C)c1ccc(O)cc1 | – | – | – | 302 | – | –
CC(C)c1ccc(O)cc1 | 2.86 | 2.86 | 3.17 1/M | 674 | 10.1 | –
CC(C)c1ccccc1O | 2.88 | 2.88 | 3.57 1/M | 268 | 10.4 | –
Oc1c(Cl)cc(Cl)cc1Cl | – | – | – | 130 | – | –
Oc1c(Cl)cc(Cl)c(Cl)c1Cl | 4.1 | 2.59 | 3.57 1/M | 269 | 5.7 | –
CCc1ccccc1O | 2.47 | 2.47 | 3.31 1/M | 493 | 10.2 | –
CC(C)Cc1ccccc1O | 3.27 | 3.27 | 3.62 1/M | 242 | 10.5 | –
Oc1ccc(Br)cc1 | – | – | – | 717 | – | –
Oc1ccc(-c2ccccc2)cc1 | 3.2 | 3.2 | 3.89 1/M | 129 | 9.5 | –
Oc1ccc(Cl)cc1Cl [2,4-DICHLOROPHENOL] | 3.14 | 3.06 | 3.62 1/M | 242 | – | –
Oc1ccccc1Cl [2-CHLOROPHENOL] | – | 2.13 | 3.25 1/M | 562 | 8.5 | –
Oc1ccccc1-c1ccccc1 [2-PHENYLPHENOL] | 3.09 | 3.09 | 3.55 1/M | 280 | 9.9 | –
Nc1cccc(O)c1 [3-AMINOPHENOL] | 0.16 | 0.16 | 1.35 1/M | 44700 | 9.9 | –
O=[N+]([O-])c1cccc(O)c1 [3-NITRO-PHENOL] | – | – | 3.05 1/M | 901 | 8.4 | logD [7]: 1.97
Nc1ccc(O)cc1 [4-AMINOPHENOL] | – | – | – | – | 10.3 | I50 (Bacillus subtilis [8]): No inhibition; Log 1/I50 (Bacillus subtilis [9]): No inhibition
O=Cc1ccc(O)cc1 [4-HYDROXYBENZALDEHYDE] | 1.37 | 1.22 | 1.7 1/M | 20000 | 7.6 | –
CCCCCCCCCC(=O)O [DECANOIC ACID] | 3.92 | 1.62 | 2.22 1/M | 6030 | – | –
CCCCCCCCCCCC(=O)O [DODECANOATE] | 4.92 | 2.62 | 2.7 1/M | 1980 | 4.9 | –
COc1ccccc1O [GUAIACOL] | 1.33 | 1.33 | 2.2 1/M | 6310 | 9.9 | –
CCCCCCC(=O)O [HEPTANOATE] | 2.42 | 0.12 | 0.82 1/M | 151000 | 4.9 | –
Oc1c(Cl)cc(Cl)c(Cl)c1Cc1c(O)c(Cl)cc(Cl)c1Cl [HEXACHLOROPHENE] | 7.54 | 5.54 | 3.7 1/M | 198 | 5 | –

Structure (SMILES) | logP (physchem [1]) | logD (physchem [2]) | Log 1/I50 (Bacillus subtilis [3]) | IC50 (Bacillus subtilis [4]) [µM] | pKa (physchem [5]) | further results
CCCCC/C=C\C/C=C\CCCCCCCC(=O)O [LINOLEIC ACID] | – | – | – | – | – | inhibition at 200 µM (Bacillus subtilis [10]): 34.6%
CC/C=C\C/C=C\C/C=C\CCCCCCCC(=O)O [LINOLENIC ACID] | – | – | – | – | – | inhibition at 200 µM (Bacillus subtilis [10]): 32%
Cc1cccc(O)c1 [METACRESOL] | 1.97 | 1.97 | 2.7 1/M | 2010 | 10.1 | –
COC(=O)c1ccccc1O [METHYL SALICYLATE] | 2.46 | 2.46 | 3 1/M | 1030 | 10.2 | –
COC(=O)c1ccc(O)cc1 [METHYLPARABEN] | – | – | 2.7 1/M | 2010 | – | –
CCCCCCCCCCCCCC(=O)O [MYRISTIC ACID] | – | – | – | – | – | inhibition at 200 µM (Bacillus subtilis [10]): 21%
O=[N+]([O-])c1ccccc1O [NITROPHENOLATE] | 1.77 | 1.47 | 2.5 1/M | 3150 | 7.2 | –
CCCCCCCCC(=O)O [NONANOATE] | 3.42 | 1.12 | 2.05 1/M | 8900 | 4.9 | –
CCCCCCCC(=O)O [OCTANOIC ACID] | 2.92 | 0.62 | 1.27 1/M | 53500 | – | –
CCCCCCCC/C=C\CCCCCCCC(=O)O [OLEIC ACID] | – | – | – | – | – | inhibition at 200 µM (Bacillus subtilis [10]): 30.2%
Cc1cc(O)cc(O)c1 [ORCINOL] | – | – | 1.77 1/M | 16800 | 9.3 | –
Cc1ccccc1O [ORTHOCRESOL] | 1.98 | 1.98 | 2.89 1/M | 1300 | 10.3 | –
O=[N+]([O-])c1ccc(O)cc1 [P-NITROPHENOL] | – | 1.61 | 2.17 1/M | 6830 | 7.1 | –
CCCCCCCCCCCCCCCC(=O)O [PALMITIC ACID] | – | – | – | – | – | inhibition at 200 µM (Bacillus subtilis [10]): 17.3%
O=C(O)c1ccc(O)cc1 [PARABEN] | 1.57 | – | – | – | – | pKa [11]: 9.4; I50 (Bacillus subtilis [12]): Not Active
Oc1ccc(Cl)cc1 [PARACHLOROPHENOL] | – | – | 3.1 1/M | 797 | 9.4 | –
Oc1c(Cl)c(Cl)c(Cl)c(Cl)c1Cl [PENTACHLOROPHENOL] | – | – | 3.46 1/M | 346 | 5 | –
Oc1ccccc1 [PHENOL] | – | – | – | 1500 | – | –
Nc1ccccc1O [QUESTIOMYCIN B] | 0.57 | 0.57 | 1.52 1/M | 29900 | 9.7 | –
Oc1cccc(O)c1 [RESORCINOL] | 0.78 | 0.78 | 2.42 1/M | 3830 | 9.4 | –
O=C(O)c1ccccc1O [SALICYLIC ACID] | 2.24 | – | – | – | – | I50 (Bacillus subtilis [12]): No inhibition
CCCCCCCCCCCCCCCCCC(=O)O [STEARIC ACID] | – | – | – | – | – | inhibition at 200 µM (Bacillus subtilis [10]): 14.2%
Cc1ccc(C(C)C)c(O)c1 [THYMOL] | – | – | 3.31 1/M | 494 | 10.7 | –
Oc1cc(Cl)c(Cl)cc1Cl [TRICLOFENOL] | 3.72 | 3.31 | 3.89 1/M | 128 | – | –
CCCCCCCCCCCCC(=O)O [TRIDECANOATE] | 5.42 | 3.12 | 3.12 1/M | 750 | 4.9 | –
CCCCCCCCCCC(=O)O [UNDECANOATE] | 4.42 | 2.12 | 2.35 1/M | 4470 | 4.9 | –
Cc1ccc(O)cc1 [p-CRESOL] | – | 1.94 | 2.44 1/M | 3640 | – | –

From ChEMBL document CHEMBL1122024, “Quantitative structure-inhibitory activity relationships of phenols and fatty acids for Bacillus subtilis spore germination” (J Med Chem, 1982)
